The record followed here is ChEMBL document CHEMBL4152363, “Andrographolide derivative as STAT3 inhibitor that protects acute liver damage in mice” (Bioorg Med Chem, 2018).

SMILES strings stand for the structures. Calls of active or inactive are those of the source. The rule behind the calls is not given here. Some results are limits rather than exact numbers.

Series [1] concerns the target T1, Signal transducer and activator of transcription 3 (Homo sapiens, UniProt P40763). The experiment in a line: Inhibition of IFNgamma-stimulated STAT3 activation in human AD293 cells incubated with IFNgamma for 16 hrs followed by compound addition measured after 24 hrs by luciferase reporter gene assay. It counts as cell-based. The procedure, abridged: (§1)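 AD-293 or HeLa cells in DMEM/10% FBS stimulated with 20 pg/mL IFN-γ; compound treatment 24 h; luciferase activity measured in cell extracts; EC50 derived.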
A general note: Reporter assays use an easily measured gene product as a stand-in for the process of interest.

Series [2] has as its target T1, Signal transducer and activator of transcription 3. The experiment in a line: Inhibition of IL-6 stimulated STAT3 activation in human AD293 cells incubated with IL-6 for 16 hrs followed by compound addition measured after 6 hrs by luciferase reporter gene assay. It counts as cell-based. The procedure, abridged:
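AD-293 cells stimulated with 2.5 μg/mL IL-6; compound treatment 6 h; luciferase activity read from cell extracts; EC50 derived.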

Series [3] has the same target. The experiment in a line: Inhibition of […] activation in human AD293 cells incubated […] for 16 hrs followed by compound addition measured after 4 hrs by luciferase reporter gene assay. In kind it is cell-based.
For the next series, the system named is AD293. The experiment in a line: (§2) Cytotoxicity against human AD293 cells. It counts as cell-based. The settings on record: ad293. The procedure, abridged: (§3)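 AD-293 or HeLa cells grown in high-glucose DMEM with 10% FBS and 1% penicillin-streptomycin; compound exposure 24 h; cytotoxicity reported as CC10.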
The target in series [4] is T1, Signal transducer and activator of transcription 3. Briefly: Inhibition of IFNgamma-stimulated STAT3 activation in human HeLa cells incubated with IFNgamma for 16 hrs followed by compound addition measured after 24 hrs by luciferase reporter gene assay. In kind it is cell-based. The procedure, abridged: as §1
Series [5] shares this target. Briefly: Inhibition of […] activation in human HeLa cells incubated […] for 16 hrs followed by compound addition measured after 4 hrs by luciferase reporter gene assay. It counts as cell-based. The procedure, abridged:
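NF-κB pathway in AD-293 or HeLa cells stimulated with 50 ng/mL TNF-α; compound treatment 4 h; luciferase activity read from cell extracts; EC50 derived.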

A further series deals with HeLa. Briefly: Cytotoxicity against human HeLa cells. In kind it is cell-based. In a few lines: as §3
Series [6] deals with T2, Signal transducer and activator of transcription 1-alpha/beta (Homo sapiens) (UniProt P42224).
T2 sequence (whole entry): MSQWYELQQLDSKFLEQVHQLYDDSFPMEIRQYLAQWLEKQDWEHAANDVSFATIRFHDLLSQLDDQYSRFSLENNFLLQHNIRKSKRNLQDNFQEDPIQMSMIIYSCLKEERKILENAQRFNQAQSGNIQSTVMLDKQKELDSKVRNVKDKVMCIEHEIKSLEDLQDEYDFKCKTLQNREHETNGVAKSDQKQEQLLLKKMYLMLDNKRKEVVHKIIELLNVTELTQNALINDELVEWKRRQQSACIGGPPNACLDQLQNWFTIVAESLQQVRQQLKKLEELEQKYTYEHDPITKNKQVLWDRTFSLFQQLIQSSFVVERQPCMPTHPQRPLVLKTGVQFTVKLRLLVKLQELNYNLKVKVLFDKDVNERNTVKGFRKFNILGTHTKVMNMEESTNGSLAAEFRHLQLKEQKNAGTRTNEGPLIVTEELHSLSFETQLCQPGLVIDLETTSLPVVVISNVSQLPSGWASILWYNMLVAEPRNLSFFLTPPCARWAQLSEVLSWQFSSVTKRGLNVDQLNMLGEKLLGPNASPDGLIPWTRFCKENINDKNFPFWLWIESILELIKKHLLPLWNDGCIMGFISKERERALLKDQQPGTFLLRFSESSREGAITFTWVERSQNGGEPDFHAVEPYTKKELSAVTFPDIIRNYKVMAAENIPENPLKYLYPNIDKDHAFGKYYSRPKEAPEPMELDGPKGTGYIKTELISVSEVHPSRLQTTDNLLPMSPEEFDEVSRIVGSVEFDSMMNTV
Briefly: Inhibition of IFNgamma-stimulated STAT1 phosphorylation at Tyr701 residues in human AD293 cell lysates incubated with IFNgamma followed by compound addition at 10 uM by Western blot analysis. In a few lines: (§4)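 AD-293 cells treated with 1 μg/mL IFN-γ alone or with compounds at 10 μM; phospho- and total STAT1 and STAT3 assessed by western blot; representative of at least three independent experiments.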
In general terms: Immunoblotting shows a protein as a band on a membrane.

Series [7] has as its target T1, Signal transducer and activator of transcription 3. Briefly: Inhibition of IFNgamma-stimulated STAT3 phosphorylation at Tyr705 residues in human AD293 cell lysates incubated with IFNgamma followed by compound addition at 10 uM by Western blot analysis. In a few lines: as §4
Series [8] is described as follows: as §2. It counts as cell-based. The settings on record: AD293 cells. In a few lines:
as §3

Series [9] has as its target T1, Signal transducer and activator of transcription 3. Briefly: Inhibition of IFNgamma-stimulated GFP/FLAG-tagged STAT3 dimerization in human AD293 cells incubated for 6 hrs by Western blot analysis. In kind it is cell-based. In a few lines: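 AD-293 cells co-transfected 48 h with GFP- and FLAG-tagged STAT3 plasmids, then IFN-γ with or without compound for 6 h; 100 μg lysate (RIPA) immunoprecipitated with anti-FLAG and protein G beads; blots probed for GFP and FLAG, chemiluminescent detection.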

T1 sequence (P40763 whole entry): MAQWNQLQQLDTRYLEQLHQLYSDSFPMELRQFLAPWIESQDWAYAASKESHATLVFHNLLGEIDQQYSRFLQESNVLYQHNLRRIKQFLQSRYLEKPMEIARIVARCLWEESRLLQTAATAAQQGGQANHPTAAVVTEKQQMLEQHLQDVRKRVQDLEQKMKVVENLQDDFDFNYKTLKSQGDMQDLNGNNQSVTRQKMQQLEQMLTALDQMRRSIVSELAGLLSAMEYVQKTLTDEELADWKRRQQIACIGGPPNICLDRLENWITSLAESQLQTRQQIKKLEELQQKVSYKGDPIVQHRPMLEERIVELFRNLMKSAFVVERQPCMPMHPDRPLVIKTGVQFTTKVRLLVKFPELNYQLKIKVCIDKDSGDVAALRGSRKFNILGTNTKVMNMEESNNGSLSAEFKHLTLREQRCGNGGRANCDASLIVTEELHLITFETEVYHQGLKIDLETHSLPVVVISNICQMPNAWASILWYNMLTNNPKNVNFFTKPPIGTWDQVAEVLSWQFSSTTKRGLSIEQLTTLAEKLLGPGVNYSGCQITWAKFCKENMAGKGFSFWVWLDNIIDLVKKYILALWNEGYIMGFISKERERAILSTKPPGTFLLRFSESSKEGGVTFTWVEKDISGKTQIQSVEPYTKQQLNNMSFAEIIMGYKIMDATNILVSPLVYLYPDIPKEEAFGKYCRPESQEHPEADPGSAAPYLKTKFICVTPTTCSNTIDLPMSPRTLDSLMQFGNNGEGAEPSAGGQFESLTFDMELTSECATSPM

As for `CC(C)(C)[Si](C)(C)O[C@@H]1CC[C@]2(C)[C@H](CC[C@@]3(CO3)[C@H]2C/C=C2/C(=O)OC[C@H]2O)[C@]1(C)CO`, the concentration for a half-maximal effect (EC50) (usually the concentration that produces a half-maximal response) was 5.39 µM in series [1]; 4.16 µM in [2]; more than 10 µM in series [3]; 6.15 µM in series [4]; more than 10 µM in [5]. The CC10 with AD293 and in the series on HeLa was more than 10 µM throughout. Besides, the inhibition entry in [6] and in [7] was “inactive” each time.

Take `C=C1CC[C@H]2[C@@](C)(CCC(=O)[C@@]2(C)CO[Si](C)(C)C(C)(C)C)[C@@H]1C/C=C1/C(=O)OC[C@@H]1OC(C)=O`: the EC50 in [1] is 4.75 µM; in [2], 4.78 µM; in [3], 7.98 µM; in series [4], 9.33 µM; in series [5], more than 10 µM. For the same compound, in series [8], the midpoint of cytotoxicity, the CC50, lay at 8.23 µM. Also, the CC10 in the series with HeLa is more than 10 µM.

With `C=C1CC[C@@H]2[C@](C)(CO[Si](C)(C)C(C)(C)C)[C@H](O)CC[C@@]2(C)[C@@H]1C/C=C1/C(=O)OC[C@H]1OC(C)=O`, the EC50 is 1.18 µM in [1]; 2.21 µM in series [2]; 6.92 µM in [3]; 4.33 µM in series [4]; 8.11 µM in series [5]. Further, in series [8], the CC50 (as a rule, the concentration at which the toxic effect on the cells reaches its halfway point) was determined as 7.33 µM. Further, the CC10 with HeLa is more than 10 µM.

On to `CC(C)(C)[Si](C)(C)O[C@@H]1CC[C@]2(C)[C@H](CC[C@]3(CO3)[C@H]2C/C=C2/C(=O)OC[C@H]2O)[C@]1(C)CO`, for which the EC50 in [1] is 5.38 µM; in series [2] it was more than 10 µM; in series [3], more than 10 µM; in series [4], 8.34 µM; in series [5], more than 10 µM. The CC10 in the series on AD293 and in the series on HeLa was more than 10 µM in each case. Further, the inhibition result in [6] and in [7] was “inactive” in each case.

Turning to `Cc1ccc(S(=O)(=O)OCC(=O)Nc2ccc(C(=O)O)cc2)cc1`, the 50% inhibitory concentration (IC50) – broadly, the concentration needed to halve the response being measured – in series [9] was 86 µM.

`C=C1CC[C@@H]2[C@](C)(CO[Si](C)(C)C(C)(C)C)[C@H](OC(C)=O)CC[C@@]2(C)[C@@H]1C/C=C1/C(=O)OC[C@H]1OC(C)=O`: the 50% effective concentration (EC50) was 5.05 µM in series [1]; more than 10 µM in series [2]; more than 10 µM in series [3]; 5.8 µM in series [4]; more than 10 µM in [5]. Further, the CC10 with AD293 and in the series with HeLa was more than 10 µM throughout. Further, the inhibition result in [6] and in series [7] was “inactive” each time.

In the case of `CC(=O)O[C@@H]1COC(=O)/C1=C/C[C@@H]1[C@]2(CC[C@@H]3[C@](C)(CO)[C@H](O)CC[C@]31C)CO2`, the concentration giving a half-maximal response (EC50) was 5.11 µM in series [1]; 3.11 µM in [2]; 9.49 µM in series [3]; 9.45 µM in [4]; 9.67 µM in series [5]. In addition, in series [8], half-maximal cytotoxicity (CC50) was put at 10.9 µM. Besides, the CC10 with HeLa is more than 10 µM.

For the compound `CC(=O)OC[C@]1(C)C(=O)CC[C@@]2(C)[C@H](C/C=C3/C(=O)OC[C@H]3O[Si](C)(C)C(C)(C)C)[C@]3(CC[C@@H]21)CO3`, the concentration for a half-maximal effect (EC50) in [1] is 5.38 µM; in series [2] it was more than 10 µM; in series [3], more than 10 µM; in series [4], 8.34 µM; in series [5], more than 10 µM. In addition, the CC10 in the series with AD293 and with HeLa was more than 10 µM in each case. Also, in series [7], the inhibition result was “Active”.

Turning to `C=C1CC[C@@H]2[C@](C)(CO)[C@H](O)CC[C@@]2(C)[C@@H]1C/C=C1/C(=O)OC[C@H]1O[Si](C)(C)C(C)(C)C`, the EC50 in [1] is 5.68 µM; in [2], 10.6 µM; in series [3], more than 10 µM; in [4], 6.57 µM; in [5] it was more than 10 µM. Also, the CC10 in the series with AD293 and in the series on HeLa was more than 10 µM in each case. Further, the inhibition entry in [6] and in [7] was “inactive” each time.
